Measurements as given in paper PMC6148399 (SLAS discovery : advancing life sciences R & D, 2018).
pIC50, pKi: −log10 of the molar value.

How the values were obtained:
human IP6K2 = molecular target: T1, human IP6K2 (Homo sapiens, UniProt Q9UHH9); assay: IP6K2 TR-FRET assay for ADP detection; assay type: biochemical; settings: read-out: IC50 for IP6K2; TR-FRET Adapta, 400 nM IP6K2, 10 µM ATP, 10 µM InsP6
T1 sequence (Q9UHH9 1-426): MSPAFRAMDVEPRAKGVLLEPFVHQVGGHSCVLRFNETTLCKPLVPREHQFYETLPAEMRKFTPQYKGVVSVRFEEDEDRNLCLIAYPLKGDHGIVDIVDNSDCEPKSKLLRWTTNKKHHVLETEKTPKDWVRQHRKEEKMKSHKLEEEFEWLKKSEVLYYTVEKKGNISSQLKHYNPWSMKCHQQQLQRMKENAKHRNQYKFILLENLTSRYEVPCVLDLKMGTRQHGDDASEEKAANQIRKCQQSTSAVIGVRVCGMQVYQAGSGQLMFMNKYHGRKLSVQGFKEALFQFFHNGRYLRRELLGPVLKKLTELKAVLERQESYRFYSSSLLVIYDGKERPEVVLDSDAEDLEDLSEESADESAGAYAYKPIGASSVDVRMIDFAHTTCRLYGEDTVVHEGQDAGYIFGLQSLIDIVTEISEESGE
Summary of the method: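 Buffer: 50 mM HEPES pH 7.5, 0.01% Brij-35, 10 mM MgCl2, 1 mM EGTA. Test compound (3-fold, 10-point dilutions) preincubated 10–20 min at room temperature with enzyme, then ATP/InsP6 added; 30 min reaction. Detection: 2 nM Eu-anti-ADP antibody, 12 nM ADP tracer, 10 mM EDTA (final), 30 min. 665/615 nm ratio; inhibition scaled DMSO-only (0%) to no-enzyme (100%); ~20% ATP turnover.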

IP6K1 = IP6K1 (Homo sapiens, UniProt Q92551); settings: cited from earlier work
Sequence of IP6K1 (Q92551 whole entry, species assumed): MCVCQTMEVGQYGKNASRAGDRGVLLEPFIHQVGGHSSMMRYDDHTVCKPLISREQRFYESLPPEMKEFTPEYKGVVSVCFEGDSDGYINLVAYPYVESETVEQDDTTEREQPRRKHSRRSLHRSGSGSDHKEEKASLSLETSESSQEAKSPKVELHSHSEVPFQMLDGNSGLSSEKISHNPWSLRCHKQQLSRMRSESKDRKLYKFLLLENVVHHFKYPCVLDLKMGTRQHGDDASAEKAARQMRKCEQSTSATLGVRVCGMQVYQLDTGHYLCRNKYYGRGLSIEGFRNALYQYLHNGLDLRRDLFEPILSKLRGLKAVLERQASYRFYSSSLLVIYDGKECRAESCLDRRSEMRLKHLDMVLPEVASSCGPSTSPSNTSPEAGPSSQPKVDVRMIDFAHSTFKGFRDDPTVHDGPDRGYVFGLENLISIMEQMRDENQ

O=[N+]([O-])c1ccc(CNc2nc(NCc3cccc(C(F)(F)F)c3)nc3nc[nH]c23)cc1 [TNP, N2-(m-(trifluoromethyl)benzyl) N6-(p-nitrobenzyl)purine]
pIC50 (human IP6K2): 5.13 | pIC50 (IP6K1; read-out: IC50 previously reported for IP6K1): 6.37 | pKi (IP6K1; read-out: Ki previously reported for IP6K1): 6.62
